Bioassay records from PubChem.
L major viab: reduces viability of Leishmania major promastigotes; 200,000 compounds, 9% hits; resazurin fluorescence viability; inhibition, % at 10 µM; in the data active = inhibition above about 50%;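 note: promastigotes grown with compound for 44 hours at 28 °C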
PMI act hi M6P: increases human PMI activity with near-saturating mannose 6-phosphate; 190,000 compounds, 0.34% hits; AID 1216; coupled PMI enzyme assay, resazurin fluorescence, 20 min; stronger effect = higher value; 1 = untreated enzyme, 0 = substrate-free blank; P34949; activation factor at 20 µM;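 active = activation factor of 2 or more at 20 µM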
Target sequence (P34949 whole entry, looked up): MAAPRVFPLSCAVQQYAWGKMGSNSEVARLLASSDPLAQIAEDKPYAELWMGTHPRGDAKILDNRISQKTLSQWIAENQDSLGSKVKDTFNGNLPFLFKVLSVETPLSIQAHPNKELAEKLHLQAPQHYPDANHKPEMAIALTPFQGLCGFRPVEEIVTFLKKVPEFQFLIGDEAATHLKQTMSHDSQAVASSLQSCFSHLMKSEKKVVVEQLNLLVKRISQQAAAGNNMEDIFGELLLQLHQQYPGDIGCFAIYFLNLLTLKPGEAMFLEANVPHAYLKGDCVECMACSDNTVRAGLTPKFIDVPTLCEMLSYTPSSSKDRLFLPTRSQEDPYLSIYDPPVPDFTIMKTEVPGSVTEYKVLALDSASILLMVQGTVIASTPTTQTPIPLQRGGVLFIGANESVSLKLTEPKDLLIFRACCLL
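Test system – human PMI in coupled enzyme assay · Timing – 20 min incubation at room temperature · Detection – Diaphorase-driven resazurin-to-resorufin fluorescence, excitation 544, emission 590 nm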
PTEN del growth: suppresses growth of cells with PTEN deletion | AID 827 | 140,000 compounds, 1.2% hits | HCT116 PTEN-null viability, CellTiter-Glo, 60 h; stronger effect = lower value | viability, % at 10 µM;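 active = viability at or below a set limit, 4 SD under the median of all tested compounds, cut at about 3.7% in these data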;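 note: PTEN knockout HCT116 line with beta catenin targeted HCT116 as companion control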
PMI act: increases human mannose-6-phosphate isomerase activity; 190,000 compounds, 0.005% hits; purified human PMI, coupled resazurin fluorescence, 20 min; stronger effect = higher value; 1 = vehicle control, 0 substrate-free wells; activation factor at 20 µM; P34949; AID 1214;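 active = activation factor of 2 or more at 20 µM, relative to plate controls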
bCat KO growth: beta-catenin-lacking colon tumor cell growth suppression. HCT116 beta-catenin knockout viability, CellTiter-Glo, 60 h; stronger effect = lower value. viability, % at 10 µM. 140,000 compounds, 1.5% hits;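 active = viability at or under a set limit, the compound median less 4 SD, cut at about 6% in these data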;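 note: 0% = Hyamine 1622 control at 20 µM and 100% = untreated cell control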
An asterisk follows results filed as active; x = no result shown. This is a sample that favours compounds with a hit; in the whole collection about 9.6% have one here.

SMILES | L major viab | PMI act hi M6P | PTEN del growth | PMI act | bCat KO growth
Cc1cc(NC(=O)CSc2nc3ccccc3c(=O)n2-c2ccccc2)no1 | -4 | 1.1 | 91 | 1 | 99
CCN1CCCC1CN(Cc1cc2c(C)cc(C)cc2[nH]c1=O)C(=O)NC1CCCCC1 (stereo not drawn) | 59* | 0.9 | 69 | 0.9 | 68
O=C(N/N=C/c1ccncc1)c1cc(Br)ccc1OCc1ccccc1 | -5 | 0.9 | 86 | 0.8 | 88
Cc1ccc(N(CC(O)Cn2c3ccccc3c3ccccc32)S(C)(=O)=O)cc1 (stereo not drawn) | 41 | 0.9 | 81 | 0.9 | 65
COc1cc2c(cc1OC)CN(Cc1cc(=O)oc3cc(C)c(C)cc13)CC2 | 5 | 2.2* | 81 | 1.5 | 81
Cc1sc(NC(=O)CN(C)C2CCCCC2)nc1-c1ccc2c(c1)CCN2S(=O)(=O)c1ccccc1 | 45 | 1 | 69 | 1 | 76
Cc1ccc(NC(=O)/C(=C/c2ccncc2)NC(=O)c2ccccc2)cc1 | 9 | 1 | 99 | 0.9 | 97
O=C(NC1CCS(=O)(=O)C1)c1cccnc1 (stereo not drawn) | -3 | 1 | x | 1.1 | x
O=C1c2cccc(OCC(=O)N3CCCc4ccccc43)c2CCN1Cc1ccc(F)cc1 | 95* | 1 | 56 | 1 | 71
S=C(NCCCc1ccccc1)Nc1ccc(Cl)cc1 | 90* | 0.9 | 90 | 0.9 | 89
COc1ccc(S(=O)(=O)N2CCC(N3CCN(c4ccccc4)CC3)CC2)cc1 | -2 | 1.1 | 96 | 1 | 101
c1ccc(CN2CCC(Nc3ncnc4sccc34)CC2)cc1 | 35 | 1 | x | 1.1 | x
COC(=O)CP(=O)(c1ccccc1)c1ccccc1 | -4 | 1.1 | 93 | 1 | 93
Brc1ccc(OCCCN2CCOCC2)cc1 | 95* | 1 | 92 | 1 | 100
Cc1cc(C)nc(SCC(=O)Nc2nonc2N)n1 | 4 | 1 | x | 1 | x
CCCCNS(=O)(=O)c1ccc2nc(-c3cccnc3)cc(C(=O)NC(C)C)c2c1 | -4 | 1.1 | 69 | 1.1 | 68
COc1ccccc1-n1c(SCC(=O)c2ccc(O)cc2O)nc2cc([N+](=O)[O-])ccc21 | 51* | 1 | 88 | 1 | 88
COc1cc(S(=O)(=O)NCCCN2CCOCC2)ccc1-n1cnnn1 | 2 | 1.2 | x | 1.1 | x
CCOc1ccc(NC(=O)CCN2CCN(S(=O)(=O)c3cc(Cl)ccc3OC)CC2)cc1 | 99* | 0.9 | 108 | 0.9 | 102
O=C(/C=C/c1ccccc1Cl)c1cccnc1 | 98* | 0.9 | 93 | 0.9 | 96
O=C(NCCn1ccc2ccccc21)c1cccc([N+](=O)[O-])c1 | 12 | 0.9 | x | 0.9 | x
COc1ccc(-c2c(C(C)=O)c(C)nc3sc4c(=O)[nH]nnc4c23)cc1 | 59* | 1 | 102 | 1 | 96
O=C(Oc1c(Cl)cc(Cl)c2cccnc12)N1CCCCC1 | 9 | 0.9 | 76 | 0.8 | 68
CCCCC(=O)NC(=S)NNC(=O)c1ccc(OC)cc1 | 58* | 1.3 | x | 1.1 | x
CCn1cc(C(=O)N2CCCC2)c(=O)c2cc(S(=O)(=O)N3CCOCC3)ccc21 | -9 | 1 | 96 | 1 | 82
SMILES | L major viab | PMI act hi M6P | PTEN del growth | PMI act | bCat KO growth
COC(=O)c1ccc(C(=O)OC)c(NC(=O)CSc2cccc[n+]2[O-])c1 | 98* | 1.5 | 60 | 1.1 | 60
CC(Cc1cccs1)NC(=S)Nc1ccc(Cl)c(Cl)c1 (stereo not drawn) | 71* | 0.9 | 76 | 1 | 88
O=C1c2cccc3c([N+](=O)[O-])ccc(c23)C(=O)N1c1ccc(Cl)cn1 | 100* | 0.9 | 1.6* | 1 | 1.8*
CSc1nccc(-c2nn(-c3ccc(C)cc3)ccc2=O)n1 | 100* | 1.1 | 23 | 1.1 | 19
O=C(OC(C(=O)NC1CCCC1)c1cccnc1)C1=Cc2ccccc2OC1 (stereo not drawn) | 94* | 1 | 100 | 1 | 96
COc1ccc(-c2nn(-c3ccccc3)cc2C(=O)N/N=C/c2ccc([N+](=O)[O-])o2)cc1 | 65* | 1.1 | x | 1.3 | x
CCOc1cccc(CNc2ccc(O)cc2)c1OCc1ccc(Cl)cc1Cl | 100* | 0.8 | 28 | 0.6 | 43
Cc1c(C(=O)N2CCCCC2)sc(NC(=O)C23CC4CC(CC(C4)C2)C3)c1C#N | 0 | x | x | x | x
CCn1c(CNC(=O)c2ccccc2F)nnc1SCC(=O)NC1CCCCC1C (stereo not drawn) | -6 | 1.1 | x | 1.1 | x
CCOc1ccccc1Nc1ccnc2cc(Cl)ccc12 | 53* | 0.9 | x | 0.9 | x
CC(C)C(=O)NC(c1ccccc1Cl)c1c(O)ccc2ccccc12 (stereo not drawn) | 99* | 0.9 | 85 | 1 | 76
Cc1ccccc1OCCn1cc(C(=S)N2CCN(C)CC2)c2ccccc21 | 79* | 1.1 | x | 1 | x
CN(C)c1ccc(C(=S)N2CCCCCC2)cc1 | 76* | 1.3 | x | 1.2 | 88
O=C(NC1CCCCC1)C(c1cccnc1)N(C(=O)c1ccc(Cl)nc1)C1CCCCC1 (stereo not drawn) | 56* | 1.1 | x | 1.1 | x
O=C(NNC(=O)C1[C@H]2CCCC[C@@H]12)NC1CCCCC1 (stereo partly drawn) | -4 | 1 | 97 | 0.9 | 92
C(=C\CSc1nnnn1-c1ccccc1)/CSc1nnnn1-c1ccccc1 | 22 | 0.9 | 88 | 0.9 | 98
COc1ccc(C(=O)NCCSCc2ccccc2)cc1OC | 2 | 0.9 | x | 1 | x
Cc1cc(C(=O)OCC(=O)N2CC(C)OC(C)C2)ccc1[N+](=O)[O-] (stereo not drawn) | -8 | 1.2 | x | 1.3 | x
COc1ccc(NS(=O)(=O)c2cccc(NC(=O)c3ccc(Cl)nc3)c2)cc1 | 61* | 0.9 | x | 0.9 | x
COc1ccccc1NC(=O)C1=C(C)N(c2ccccc2)C(=S)NC1c1cccc(C(F)(F)F)c1 (stereo not drawn) | 50 | 1 | 15 | 1.1 | 30
N#Cc1nc(Cc2cccc3ccccc23)oc1NCCN1CCCCC1 | 65* | 0.9 | 63 | 0.9 | 60
Cc1cc(C)cc(C(=O)NCC(=O)OCC(=O)NCc2ccco2)c1 | 11 | 1.1 | x | 1.1 | x
Cc1cc(C)c2c(N)c(C(=O)NCc3ccco3)sc2n1 | 6 | 2* | 90 | 1.7 | 81
CCOC(=O)C(C)N1C(=O)S/C(=C/c2ccc3c(c2)n(C)c(=O)n3C)C1=O (stereo not drawn) | 67* | 0.9 | x | 0.9 | x
